Results reported in ChEMBL document CHEMBL1126297, “Synthesis and evaluation of analogues of (Z)-1-(4-methoxyphenyl)-2-(3,4,5-trimethoxyphenyl)ethene as potential cytotoxic and antimitotic agents” (J Med Chem, 1992).
One block for each compound: values may come before it.

How the values were obtained:
Format in all cases: functional
HT-29 = assay: Cytotoxicity against human HT-29 colon cell line.; details: read-out: ED50 (the source's name)
In short: (§1)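 MTT colorimetric assay run in the Purdue Cell Culture Laboratory. Poorly water-soluble compounds were serially diluted in DMSO and added as 0.5 μL aliquots per well. Cells were incubated with compound for 6 days before MTT was added. […] The reported ED50 is the mean of two determinations.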

Bos taurus = organism: Bos taurus; assay: Inhibition of tubulin polymerization
In short: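 Bovine brain tubulin, purified to electrophoretic homogeneity, was preincubated at 37 °C with a range of compound concentrations and then chilled on ice. GTP was added and polymerization followed at 37 °C by turbidity at 350 nm. Extent was read at 20 min against two controls per experiment, and IC50 was determined graphically. Actives were run in ≥3 independent assays, inactives (IC50 > 40 μM) in ≥2.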

A549 = assay: Compound was evaluated for cytotoxicity against human A-549 non-small cell lung cancer cell line.; details: read-out: ED50 (the source's name); in short: as §1
MLM [1] = assay: Cytotoxicity against human MLM melanoma cell line.; details: read-out: ED50 (the source's name); in short: as §1
SK-MEL-5 = assay: Compound was evaluated for cytotoxicity against human SKMEL-5 melanoma cell line.; details: read-out: ED50 (the source's name); in short: as §1
MCF7 = assay: Cytotoxicity against human MCF-7 breast cancer cell line.; details: read-out: ED50 (the source's name); in short: as §1
MLM [2] = assay: Compound was evaluated for cytotoxicity against human MLM melanoma cell line.; details: read-out: ED50; in short: as §1

Structure (SMILES): COc1ccc(/C=C\c2cc(OC)c(O[Si](C)(C)C(C)(C)C)c(OC)c2)cc1
EC50 (HT-29): 9 µM
IC50 (Bos taurus): > 40 µM
EC50 (A549): > 25 µM
EC50 (MLM [1]): > 25 µM
EC50 (SK-MEL-5): > 25 µM
EC50 (MCF7): > 25 µM

Structure (SMILES): COc1ccc(CC(C#N)c2cc(OC)c(OC)c(OC)c2)cc1 (stereo unspecified)
EC50 (HT-29): 7.5 µM
IC50 (Bos taurus): 11 µM
EC50 (A549): 9.6 µM
EC50 (MLM [1]): 1.6 µM
EC50 (SK-MEL-5): 4.1 µM
EC50 (MCF7): 1.4 µM

Structure (SMILES): COc1ccc(Cc2c3cc(OC)c(OC)c(OC)c3cc[n+]2C)cc1
EC50 (HT-29): 20.5 µM
IC50 (Bos taurus): > 40 µM
EC50 (A549): 19.5 µM
EC50 (MLM [1]): > 25 µM
EC50 (SK-MEL-5): 2.1 µM
EC50 (MCF7): > 25 µM

Structure (SMILES): CCCOc1ccc(/C=C/c2cc(OC)c(OC)c(OC)c2)cc1
EC50 (HT-29): > 25 µM
IC50 (Bos taurus): > 40 µM
EC50 (A549): 9.2 µM
EC50 (MLM [1]): > 25 µM
EC50 (SK-MEL-5): > 25 µM
EC50 (MCF7): 12.5 µM

Structure (SMILES): COc1cc(/C=C/c2ccc(C)cc2)cc(OC)c1OC
EC50 (HT-29): 0.9 µM
IC50 (Bos taurus): > 40 µM
EC50 (A549): 1.1 µM
EC50 (MLM [1]): 6.3 µM
EC50 (SK-MEL-5): 0.8 µM
EC50 (MCF7): 1.9 µM

Structure (SMILES): COc1ccc(/C=C/c2cc(OC)c(O[Si](C)(C)C(C)(C)C)c(OC)c2)cc1
EC50 (HT-29): > 25 µM
IC50 (Bos taurus): > 40 µM
EC50 (A549): > 25 µM
EC50 (MLM [1]): > 25 µM
EC50 (SK-MEL-5): > 25 µM
EC50 (MCF7): > 25 µM

Structure (SMILES): COc1ccc(CC2NCCc3c2cc(OC)c(OC)c3OC)cc1 (stereo unspecified)
EC50 (HT-29): 20.2 µM
IC50 (Bos taurus): > 40 µM
EC50 (A549): 19.3 µM
EC50 (MLM [1]): > 25 µM
EC50 (SK-MEL-5): > 25 µM
EC50 (MCF7): > 25 µM

Structure (SMILES): COc1ccc(C2Cc3cc(OC)c(OC)c(OC)c3C2=O)cc1 (stereo unspecified)
EC50 (HT-29): > 25 µM
IC50 (Bos taurus): > 40 µM
EC50 (A549): > 25 µM
EC50 (MLM [1]): > 25 µM
EC50 (SK-MEL-5): > 25 µM
EC50 (MCF7): > 25 µM

Structure (SMILES): COc1ccc(/C=C\c2ccc(OC)c(OC)c2)cc1 [7Z-3,4,4'-TRIMETHOXYSTILBENE]
EC50 (HT-29): > 25 µM
IC50 (Bos taurus): 18 µM
EC50 (A549): > 25 µM
EC50 (MLM [1]): > 25 µM
EC50 (SK-MEL-5): > 25 µM
EC50 (MCF7): > 25 µM

Structure (SMILES): COc1ccc(/C=C\c2cc(OC)cc(OC)c2)cc1 [8Z-3,4',5-TRIMETHOXYSTILBENE]
EC50 (HT-29): 0.34 µM
IC50 (Bos taurus): 3.8 µM
EC50 (A549): 0.13 µM
EC50 (MLM [1]): 0.098 µM
EC50 (SK-MEL-5): 0.42 µM
EC50 (MCF7): 0.16 µM

Structure (SMILES): COc1cccc2c1C(=O)c1c(O)c3c(c(O)c1C2=O)C[C@@](O)(C(=O)CO)C[C@@H]3O[C@H]1C[C@H](N)[C@H](O)[C@H](C)O1 [DOXORUBICIN]
EC50 (HT-29): 0.055 µM
EC50 (A549): 0.029 µM
EC50 (SK-MEL-5): 0.032 µM
EC50 (MLM [2]): 0.13 µM
EC50 (MCF7): 0.031 µM

Structure (SMILES): COc1ccc(/C=C/c2cc(OC)cc(OC)c2)cc1 [TRISMETHOXYRESVERATROL]
EC50 (HT-29): 6.9 µM
IC50 (Bos taurus): > 40 µM
EC50 (A549): 7.5 µM
EC50 (MLM [1]): > 25 µM
EC50 (SK-MEL-5): 0.88 µM
EC50 (MCF7): 9.7 µM

Second part, led by results:

IC50 (Bos taurus): 18 µM
Structure (SMILES): CCc1ccc(CCc2cc(OC)c(OC)c(OC)c2)cc1
EC50 (HT-29): 0.016 µM
EC50 (A549): 0.088 µM
EC50 (MLM [1]): 0.27 µM
EC50 (SK-MEL-5): 0.047 µM
EC50 (MCF7): 0.16 µM

IC50 (Bos taurus): > 40 µM
Structure (SMILES): COc1cc(CCc2ccc(SC)cc2)cc(OC)c1OC
EC50 (HT-29): 0.4 µM
EC50 (A549): 0.15 µM
EC50 (MLM [1]): 1.3 µM
EC50 (SK-MEL-5): 0.24 µM
EC50 (MCF7): 0.2 µM

IC50 (Bos taurus): > 40 µM
Structure (SMILES): CCN(CC)CCOc1ccc(CCc2cc(OC)c(OC)c(OC)c2)cc1
EC50 (HT-29): 5.2 µM
EC50 (A549): 6.8 µM
EC50 (MLM [1]): > 25 µM
EC50 (SK-MEL-5): 8.5 µM
EC50 (MCF7): 4.3 µM

IC50 (Bos taurus): 3.4 µM
Structure (SMILES): CCc1ccc(/C=C\c2cc(OC)c(OC)c(OC)c2)cc1
EC50 (HT-29): 0.0027 µM
EC50 (A549): 0.012 µM
EC50 (MLM [1]): 0.0075 µM
EC50 (SK-MEL-5): 0.00086 µM
EC50 (MCF7): 0.072 µM

IC50 (Bos taurus): > 40 µM
Structure (SMILES): CCc1ccc(/C=C/c2cc(OC)c(OC)c(OC)c2)cc1
EC50 (HT-29): 0.11 µM
EC50 (A549): 0.13 µM
EC50 (MLM [1]): 0.22 µM
EC50 (SK-MEL-5): 0.17 µM
EC50 (MCF7): 1.2 µM
